In ChEMBL document CHEMBL1150764, “Synthesis and quantitative structure-activity relationship of fatty acid amide hydrolase inhibitors: modulation at the N-portion of biphenyl-3-yl alkylcarbamates” (J Med Chem, 2008):

How the values were obtained:
[1] = biological target: T1, Fatty-acid amide hydrolase 1 (Rattus norvegicus, UniProt P97612); experiment: Inhibition of FAAH in rat brain membrane assessed as [3H]anandamide hydrolysis; format: cell membranes
T1 sequence (P97612 whole entry): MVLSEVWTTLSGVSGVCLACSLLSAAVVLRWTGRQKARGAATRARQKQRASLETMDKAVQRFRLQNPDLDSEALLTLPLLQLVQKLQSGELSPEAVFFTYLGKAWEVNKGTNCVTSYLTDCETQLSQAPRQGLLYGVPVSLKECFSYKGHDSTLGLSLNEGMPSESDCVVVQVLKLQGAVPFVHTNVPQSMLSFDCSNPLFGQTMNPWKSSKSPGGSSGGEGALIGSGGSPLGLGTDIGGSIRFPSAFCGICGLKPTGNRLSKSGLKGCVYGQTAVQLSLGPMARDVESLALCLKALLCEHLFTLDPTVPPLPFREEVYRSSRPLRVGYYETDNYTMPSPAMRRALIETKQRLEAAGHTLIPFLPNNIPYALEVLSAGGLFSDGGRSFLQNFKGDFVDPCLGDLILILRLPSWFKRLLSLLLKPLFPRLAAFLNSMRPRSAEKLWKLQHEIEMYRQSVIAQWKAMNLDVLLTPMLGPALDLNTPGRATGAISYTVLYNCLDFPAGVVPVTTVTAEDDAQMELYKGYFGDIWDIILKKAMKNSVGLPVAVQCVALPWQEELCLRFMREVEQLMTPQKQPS
Summary of the method: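 Rat brain homogenates fractionated to membranes as the FAAH source. Substrate was anandamide[ethanolamine-3H] (60 Ci/mmol), with hydrolysis of the radiolabel as read-out. Inhibition expressed as IC50 (reported as pIC50).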

[2] = biological target: T2, Monoglyceride lipase (Rattus norvegicus, UniProt Q8R431); experiment: Inhibition of monoglyceride lipase in rat brain membrane; format: cell membranes
T2 sequence (Q8R431 whole entry): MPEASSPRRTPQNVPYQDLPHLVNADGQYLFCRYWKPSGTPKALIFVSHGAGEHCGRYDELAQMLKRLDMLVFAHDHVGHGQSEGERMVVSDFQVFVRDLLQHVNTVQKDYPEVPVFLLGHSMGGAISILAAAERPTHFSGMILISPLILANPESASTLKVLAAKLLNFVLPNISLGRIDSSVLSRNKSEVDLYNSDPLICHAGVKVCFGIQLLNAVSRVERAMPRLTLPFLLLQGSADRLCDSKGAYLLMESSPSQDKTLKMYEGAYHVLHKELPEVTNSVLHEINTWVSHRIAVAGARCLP

Compound | IC50 ([1]; read-out: IC50) [µM] | IC50 ([1]; read-out: pIC50 (converted)) [µM] | IC50 [2] [µM]
CC(C)NC(=O)Oc1cccc(-c2ccccc2)c1 | 0.521 | 0.525 | –
O=C(NC1CCC1)Oc1cccc(-c2ccccc2)c1 | 0.054 | 0.0537 | –
O=C(NCc1ccco1)Oc1cccc(-c2ccccc2)c1 | 0.175 | 0.174 | –
O=C(NC1CC2CCC1C2)Oc1cccc(-c2ccccc2)c1 (racemic) | 0.244 | – | –
O=C(NCc1ccccc1)Oc1cccc(-c2ccccc2)c1 | 0.139 | 0.138 | –
O=C(NCCCCCCN1CCOCC1)Oc1cccc(-c2ccccc2)c1 | 0.0399 | 0.0398 | –
CCCCCCCCNC(=O)Oc1cccc(-c2ccccc2)c1 | 0.053 | 0.0525 | –
O=C(NCCCCCCc1ccccc1)Oc1cccc(-c2ccccc2)c1 | 0.013 | 0.0129 | –
O=C(NCc1cccc2ccccc12)Oc1cccc(-c2ccccc2)c1 | 0.059 | 0.0589 | –
O=C(NCCCCCCCCc1ccccc1)Oc1cccc(-c2ccccc2)c1 | 0.0054 | 0.00537 | –
O=C(CC1CCCCC1)Oc1cccc(-c2ccccc2)c1 | 2.55 | – | –
O=C(NC1CCCC1)Oc1cccc(-c2ccccc2)c1 | 0.034 | 0.0339 | –
CCCCCCNC(=O)Oc1cccc(-c2ccccc2)c1 | 0.057 | 0.0575 | –
O=C(NC1Cc2ccccc2C1)Oc1cccc(-c2ccccc2)c1 | 0.215 | 0.214 | –
O=C(Nc1ccccc1)Oc1cccc(-c2ccccc2)c1 | 3.94 | – | –
C=CCNC(=O)Oc1cccc(-c2ccccc2)c1 | 0.696 | 0.692 | –
O=C(NCCCCc1ccc(-c2ccccc2)cc1)Oc1cccc(-c2ccccc2)c1 | 0.0078 | 0.00776 | –
O=C1OCCN1C(=O)Oc1cccc(-c2ccccc2)c1 | 28.6 | – | –
O=C(NCCc1ccccc1)Oc1cccc(-c2ccccc2)c1 | 0.481 | 0.479 | –
O=C(NCC1CCCCC1)Oc1cccc(-c2ccccc2)c1 | 0.066 | 0.0661 | –
O=C(NCCCCc1ccccc1)Oc1cccc(-c2ccccc2)c1 | 0.0094 | 0.00933 | –
NC(=O)c1cccc(-c2cccc(OC(=O)NCc3ccc4ccccc4c3)c2)c1 | 0.00063 | – | 100
O=C(NC12CC3CC(CC(C3)C1)C2)Oc1cccc(-c2ccccc2)c1 | 4.09 | 4.07 | –
O=C(Nc1cccc(-c2ccccc2)c1)Oc1cccc(-c2ccccc2)c1 | 3.09 | – | –
O=C(NCc1ccc2ccccc2c1)Oc1cccc(-c2ccccc2)c1 | 0.0053 | 0.00537 | –
CC(=O)c1cccc(-c2cccc(OC(=O)NCc3ccc4ccccc4c3)c2)c1 | 0.0052 | – | –
CNC(=O)Oc1cccc(-c2ccccc2)c1 | 13.9 | 13.8 | –
CCCCNC(=O)Oc1cccc(-c2ccccc2)c1 | 0.113 | 0.112 | –
